# According to ChEMBL document CHEMBL1133766, “Enkephalin glycopeptide analogues produce analgesia with reduced dependence liability” (J Med Chem, 2000):
# How the values were obtained:
# Mu-type opioid receptor = Mu-type opioid receptor (Homo sapiens, UniProt P35372); assay: Binding affinity towards Opioid receptor mu 1 was evaluated
# [1] = target: Delta-type opioid receptor (Homo sapiens, UniProt P41143); assay: Binding affinity towards Opioid receptor delta 1 was evaluated
# Mus musculus = organism: Mus musculus; assay: (§1) Opioid receptor activity was evaluated using mouse vas deferens (MVD) assay; assay type: functional, organism-based
# [2] = (§2) Opioid receptor activity was evaluated using guinea pig ileum (GPI) assay; assay type: functional, tissue-based; conditions: Cavia porcellus
# Rattus norvegicus [3] = assay: Amount of the drug required to produce 50% antinociception when administered intravenously; value ranges from 8.5-15.2; assay type: functional
# In short: (§3)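 55 °C tail-flick test after a single injection by the route named in the line, with graded doses giving a dose-response. % antinociception = 100 × [test latency − control latency]/[15 − control latency]. A50 is the amount of drug giving 50% antinociception, derived from the dose-response curve.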
# Rattus norvegicus [4] = assay: Amount of the drug required to produce 50% antinociception when administered intracerebroventricularly; value ranges from 0.01-0.04; assay type: functional; in short: as §3
# Rattus norvegicus [5] = assay: Amount of the drug required to produce 50% antinociception when administered intraperitoneally; value ranges from 21.2-55.5; assay type: functional; in short: as §3
# Rattus norvegicus [6] = assay: Amount of the drug required to produce 50% antinociception when administered subcutaneously; value ranges from 4.9-10.00; assay type: functional; in short: as §3
# [7] = as §2; assay type: tissue-based; conditions: Cavia porcellus
# Opioid receptor = Opioid receptor (Mus musculus, UniProt P42866+P32300+P33534); assay: as §1; assay type: tissue-based
# Rattus norvegicus [8] = assay: Amount of the drug required to produce 50% antinociception when administered subcutaneously; value ranges from 15.9-26.0; assay type: functional; in short: as §3
# Rattus norvegicus [9] = assay: Amount of the drug required to produce 50% antinociception when administered intracerebroventricularly; value ranges from 0.05-0.09; assay type: functional; in short: as §3
# Rattus norvegicus [10] = assay: Amount of the drug required to produce 50% antinociception when administered intraperitoneally; value ranges from 124.0-151.8; assay type: functional; in short: as §3
# Rattus norvegicus [11] = assay: Amount of the drug required to produce 50% antinociception when administered intravenously; value ranges from 35.4-60.7; assay type: functional; in short: as §3
# Rattus norvegicus [12] = assay: Amount of the drug required to produce 50% antinociception when administered intracerebroventricularly; value ranges from 1.8-4.2; assay type: functional; in short: as §3
# Rattus norvegicus [13] = assay: Amount of the drug required to produce 50% antinociception when administered subcutaneously; value ranges from 10.2-17.0; assay type: functional; in short: as §3
# Rattus norvegicus [14] = assay: Amount of the drug required to produce 50% antinociception when administered intravenously; value ranges from 4.9-7.9; assay type: functional; in short: as §3
# Rattus norvegicus [15] = assay: Amount of the drug required to produce 50% antinociception when administered intraperitoneally; value ranges from 11.8-18.0; assay type: functional; in short: as §3
# Chain of Delta-type opioid receptor (P41143 whole entry): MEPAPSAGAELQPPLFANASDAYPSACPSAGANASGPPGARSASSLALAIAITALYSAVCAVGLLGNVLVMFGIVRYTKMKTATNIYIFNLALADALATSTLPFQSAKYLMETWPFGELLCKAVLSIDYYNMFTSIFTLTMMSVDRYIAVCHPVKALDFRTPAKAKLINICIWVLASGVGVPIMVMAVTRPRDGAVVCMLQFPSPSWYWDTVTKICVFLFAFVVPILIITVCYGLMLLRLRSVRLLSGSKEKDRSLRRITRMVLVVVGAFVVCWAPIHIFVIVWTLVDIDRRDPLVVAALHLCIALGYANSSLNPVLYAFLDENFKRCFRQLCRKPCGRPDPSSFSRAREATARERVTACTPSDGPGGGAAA
# Chain of Mu-type opioid receptor (P35372 whole entry): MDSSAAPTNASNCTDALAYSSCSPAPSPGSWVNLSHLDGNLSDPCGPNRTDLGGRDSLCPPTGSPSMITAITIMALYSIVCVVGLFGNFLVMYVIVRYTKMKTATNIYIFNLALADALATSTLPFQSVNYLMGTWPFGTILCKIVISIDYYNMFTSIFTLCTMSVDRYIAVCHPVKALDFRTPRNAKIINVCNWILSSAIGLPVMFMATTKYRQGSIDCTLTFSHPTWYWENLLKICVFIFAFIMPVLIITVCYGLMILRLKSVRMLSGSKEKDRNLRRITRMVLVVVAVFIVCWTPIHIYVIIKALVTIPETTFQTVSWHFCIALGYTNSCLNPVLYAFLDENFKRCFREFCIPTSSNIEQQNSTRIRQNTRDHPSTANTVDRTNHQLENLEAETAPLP
smiles,measurement,setting,value
CC(C)C[C@H](NC(=O)[C@H](Cc1ccccc1)NC(=O)CNC(=O)[C@H](NC(=O)[C@@H](N)Cc1ccc(O)cc1)[C@H](C)O)C(=O)N[C@@H](CO[C@H]1O[C@@H](CO)[C@H](O)[C@@H](O)[C@H]1O)C(N)=O [listing 1 of 2 here],IC50,Mu-type opioid receptor,8.2 nM
same,IC50,[1],3.4 nM
same,IC50,Mus musculus,1.6 nM
same,IC50,[2],33.8 nM
CC(C)C[C@H](NC(=O)[C@H](Cc1ccccc1)NC(=O)CNC(=O)[C@H](NC(=O)[C@@H](N)Cc1ccc(O)cc1)[C@H](C)O)C(=O)N[C@@H](CO[C@H]1O[C@@H](CO)[C@H](O)[C@@H](O)[C@H]1O)C(N)=O [listing 2 of 2 here],A50,Rattus norvegicus [3],11.4 mM/kg
same,A50,Rattus norvegicus [4],0.02 nM
same,A50,Rattus norvegicus [5],34.3 mM/kg
same,A50,Rattus norvegicus [6],7.2 mM/kg
CC(C)C[C@H](NC(=O)[C@H](Cc1ccccc1)NC(=O)CNC(=O)[C@H](NC(=O)[C@@H](N)Cc1ccc(O)cc1)[C@H](C)O)C(=O)N[C@@H](CO)C(N)=O [listing 1 of 2 here],IC50,Mu-type opioid receptor,4 nM
same,IC50,[7],25 nM
same,IC50,[1],2.4 nM
same,IC50,Opioid receptor,2.7 nM
CC(C)C[C@H](NC(=O)[C@H](Cc1ccccc1)NC(=O)CNC(=O)[C@H](NC(=O)[C@@H](N)Cc1ccc(O)cc1)[C@H](C)O)C(=O)N[C@@H](CO)C(N)=O [listing 2 of 2 here],A50,Rattus norvegicus [8],20.3 mM/kg
same,A50,Rattus norvegicus [9],0.07 nM
same,A50,Rattus norvegicus [10],137.2 mM/kg
same,A50,Rattus norvegicus [11],46.4 mM/kg
CN1CC[C@]23c4c5ccc(O)c4O[C@H]2[C@@H](O)C=C[C@H]3[C@H]1C5 [MORPHINE],A50,Rattus norvegicus [12],2.7 nM
same,A50,Rattus norvegicus [13],13.2 mM/kg
same,A50,Rattus norvegicus [14],6.3 mM/kg
same,A50,Rattus norvegicus [15],14.6 mM/kg
